In ChEMBL document CHEMBL1144841, “Discovery of a novel indole series of EP1 receptor antagonists by scaffold hopping” (Bioorg Med Chem Lett, 2008):

Legend:
[1] = molecular target: T1, Prostaglandin E2 receptor EP1 subtype (Homo sapiens, UniProt P34995); experiment: Displacement of [3H]PGE2 from human EP1 receptor expressed in CHOK1 cells; assay type: cell-based, CHO-K1
T1 sequence (P34995 whole entry): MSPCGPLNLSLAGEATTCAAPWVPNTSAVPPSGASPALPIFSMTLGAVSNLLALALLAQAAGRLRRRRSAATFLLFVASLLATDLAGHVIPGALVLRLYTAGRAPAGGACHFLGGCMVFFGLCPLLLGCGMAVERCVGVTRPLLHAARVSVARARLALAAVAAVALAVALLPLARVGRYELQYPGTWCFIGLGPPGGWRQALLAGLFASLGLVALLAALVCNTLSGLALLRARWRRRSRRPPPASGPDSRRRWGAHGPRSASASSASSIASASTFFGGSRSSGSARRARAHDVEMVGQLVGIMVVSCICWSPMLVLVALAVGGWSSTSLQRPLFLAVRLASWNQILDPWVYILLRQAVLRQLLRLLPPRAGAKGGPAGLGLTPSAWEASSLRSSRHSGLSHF
Outline: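 Membranes from CHO-K1 cells stably transfected with human EP1 cDNA were incubated with competing compound and [3H]-PGE2 (3 nM final) for 30 min at 30 °C. Bound radioactivity was counted by liquid scintillation. Values are means of at least three experiments.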

Liver [2] = experiment: Metabolic stability assessed as intrinsic clearance in human liver microsome; assay type: ADME; conditions: microsomes
Outline: (§1)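 Intrinsic clearance was measured in liver microsomes and expressed as mL/min/g liver. Values come from a single experiment.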

Liver [3] = experiment: Metabolic stability assessed as intrinsic clearance in rat liver microsome; assay type: ADME; conditions: microsomes; outline: as §1
[4] = molecular target: T2, Prostaglandin E2 receptor EP3 subtype (Homo sapiens, UniProt P43115); experiment: Antagonist activity against EP3 receptor by FLIPR assay; assay type: functional
T2 sequence (P43115 whole entry): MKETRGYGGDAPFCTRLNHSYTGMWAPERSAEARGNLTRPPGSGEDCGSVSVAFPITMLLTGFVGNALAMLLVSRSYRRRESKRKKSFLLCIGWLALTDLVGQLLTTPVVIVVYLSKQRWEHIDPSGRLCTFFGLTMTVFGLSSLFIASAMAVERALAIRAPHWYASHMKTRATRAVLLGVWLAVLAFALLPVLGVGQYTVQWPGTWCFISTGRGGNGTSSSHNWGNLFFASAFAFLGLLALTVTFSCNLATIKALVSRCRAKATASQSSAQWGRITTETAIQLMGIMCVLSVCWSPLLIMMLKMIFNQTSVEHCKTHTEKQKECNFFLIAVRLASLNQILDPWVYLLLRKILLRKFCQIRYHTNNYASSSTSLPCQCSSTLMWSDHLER

[5] = molecular target: T1, Prostaglandin E2 receptor EP1 subtype; experiment: Antagonist activity against human EP1 receptor expressed in CHOK1 cells assessed as inhibition of PGE2-induced intracellular calcium mobilization by FLIPR assay; assay type: functional, cell-based, CHO-K1
Thromboxane A2 receptor = molecular target: T3, Thromboxane A2 receptor (Homo sapiens, UniProt P21731); experiment: Antagonist activity against TP receptor by FLIPR assay; assay type: functional
T3 sequence (P21731 whole entry): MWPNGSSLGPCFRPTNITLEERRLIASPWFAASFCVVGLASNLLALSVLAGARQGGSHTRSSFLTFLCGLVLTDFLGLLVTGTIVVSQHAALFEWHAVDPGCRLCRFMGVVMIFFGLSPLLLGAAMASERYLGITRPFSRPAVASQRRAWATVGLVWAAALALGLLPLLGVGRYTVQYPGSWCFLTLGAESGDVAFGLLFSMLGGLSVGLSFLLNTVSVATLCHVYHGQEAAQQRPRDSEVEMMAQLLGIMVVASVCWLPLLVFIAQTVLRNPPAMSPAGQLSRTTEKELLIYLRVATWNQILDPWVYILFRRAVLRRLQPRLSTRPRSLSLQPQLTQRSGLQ

Rattus norvegicus [6] = experiment: Inhibition of complete Freund's adjuvant-induced hypersensitivity in orally dosed rat; assay type: functional; conditions: po
Outline: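 Rats with CFA-induced inflammatory hypersensitivity were dosed orally, seven per dose group, with celecoxib 10 mg/kg po as comparator. Readout was taken 1 h after dosing. ED50 was calculated from the dose-response, and significance was reported at p < 0.05, 0.01 and 0.001.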

Rattus norvegicus [7] = experiment: Drug level in complete Freund's adjuvant-induced hypersensitivity rat blood at 3 mg/kg, po; assay type: ADME, organism-based; design: dose 3 mg/kg, route oral; conditions: in vivo, read-out: Drug uptake
Outline: (§2)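 Blood was sampled from the rats in the CFA hypersensitivity efficacy study, seven per dose group, and analysed by bioanalysis. Rats were dosed orally at 1, 3 and 10 mg/kg.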

Rattus norvegicus [8] = experiment: Drug level in complete Freund's adjuvant-induced hypersensitivity rat blood at 10 mg/kg, po; assay type: ADME, organism-based; design: dose 10 mg/kg, route oral; conditions: in vivo, read-out: Drug uptake; outline: as §2
[9] = Ratio of drug level in brain to blood in complete Freund's adjuvant-induced hypersensitivity rat; assay type: ADME, tissue-based
Rattus norvegicus [10] = experiment: Drug level in complete Freund's adjuvant-induced hypersensitivity rat blood at 1 mg/kg, po; assay type: ADME, organism-based; design: dose 1 mg/kg, route oral; conditions: in vivo, read-out: Drug uptake; outline: as §2

CCc1cn(-c2nc(C(=O)O)cs2)c2cc(Cl)ccc12
IC50 ([1]; read-out: Log IC50 (converted)): 126 nM

CC(C)Cc1cn(-c2cccc(C(=O)O)c2)c2cc(Cl)ccc12
IC50 ([1]; read-out: Log IC50 (converted)): 631 nM

CC(C)(C)Cc1cn(-c2nc(C(=O)[O-])cs2)c2cc(Cl)ccc12.[Na+]
CL (Liver [2]): 2.7 mL/min/g | CL (Liver [3]): 1.9 mL/min/g | IC50 ([1]; read-out: Log IC50 (converted)): 31.6 nM

CC(C)C(=O)c1cn(-c2nc(C(=O)O)cs2)c2cc(Cl)ccc12
IC50 ([1]; read-out: Log IC50 (converted)): 100 nM

CC(C)Cc1cn(-c2nc(C(=O)O)cs2)c2cc(C(F)(F)F)ccc12
Ki [4]: 501 nM | Ki ([5]; read-out: Log Ki (converted)): 0.0631 nM | IC50 ([1]; read-out: Log IC50 (converted)): 12.6 nM

CC(C)Cc1cn(-c2nc(C(=O)[O-])cs2)c2cc(Cl)ccc12.[Na+]
Ki [4]: 316 nM | Ki ([5]; read-out: Ki): 0.5 nM | Ki (Thromboxane A2 receptor): 31.6 nM | CL (Liver [2]): 2.2 mL/min/g | CL (Liver [3]): 12 mL/min/g | IC50 ([1]; read-out: IC50): 6.3 nM

CC(C)Cc1cn(-c2nc(C(=O)O)co2)c2cc(Cl)ccc12
Ki ([5]; read-out: Log Ki (converted)): 1 nM | IC50 ([1]; read-out: Log IC50 (converted)): 7.94 nM

CN(C)C(=O)c1cn(-c2nc(C(=O)O)cs2)c2cc(Cl)ccc12
IC50 ([1]; read-out: Log IC50 (converted)): 1000 nM

CC(C)Cc1cn(CC(=O)O)c2cc(Cl)ccc12
IC50 ([1]; read-out: Log IC50 (converted)): > 1000 nM

O=C(O)c1csc(-n2cc(Cc3ccccc3)c3ccc(Cl)cc32)n1
Ki ([5]; read-out: Log Ki (converted)): 63.1 nM | IC50 ([1]; read-out: Log IC50 (converted)): 158 nM

CN(C)CCc1cn(-c2nc(C(=O)O)cs2)c2cc(Cl)ccc12
IC50 ([1]; read-out: Log IC50 (converted)): > 1000 nM

CC(C)Cc1cn(-c2ccc(C(=O)O)s2)c2cc(Cl)ccc12
IC50 ([1]; read-out: Log IC50 (converted)): 50.1 nM

CC(C)Cc1cn(-c2ccc(C(=O)[O-])o2)c2cc(Cl)ccc12.[Na+]
Ki [4]: 501 nM | Ki ([5]; read-out: Log Ki (converted)): 1.26 nM | Ki (Thromboxane A2 receptor): 398 nM | CL (Liver [2]): 5.4 mL/min/g | CL (Liver [3]): 35 mL/min/g | IC50 ([1]; read-out: Log IC50 (converted)): 25.1 nM

CC(C)Cc1cn(-c2nc(C(=O)O)cs2)c2cc(F)ccc12
IC50 ([1]; read-out: Log IC50 (converted)): 39.8 nM

CC(C)Cc1cn(-c2nc(C(=O)O)cs2)c2ccc(Cl)cc12
IC50 ([1]; read-out: Log IC50 (converted)): 39.8 nM

O=C(O)c1csc(-n2cc(CC(F)(F)F)c3ccc(Cl)cc32)n1
IC50 ([1]; read-out: Log IC50 (converted)): 251 nM

CCCc1cn(-c2nc(C(=O)[O-])cs2)c2cc(Cl)ccc12.[Na+]
CL (Liver [2]): 1.3 mL/min/g | CL (Liver [3]): 11 mL/min/g | IC50 ([1]; read-out: Log IC50 (converted)): 31.6 nM

CC(C)Cc1cn(-c2nc(CC(=O)O)cs2)c2cc(Cl)ccc12
IC50 ([1]; read-out: Log IC50 (converted)): 158 nM

CC(C)Cc1cn(Cc2nc(C(=O)O)cs2)c2cc(Cl)ccc12
IC50 ([1]; read-out: Log IC50 (converted)): 6.31 nM

CC(C)(C)CCc1cn(-c2nc(C(=O)[O-])cs2)c2cc(Cl)ccc12.[Na+]
Ki [4]: 398 nM | Ki ([5]; read-out: Log Ki (converted)): 3.98 nM | Ki (Thromboxane A2 receptor): 79.4 nM | CL (Liver [2]): 2.1 mL/min/g | CL (Liver [3]): 1.3 mL/min/g | IC50 ([1]; read-out: Log IC50 (converted)): 6.31 nM

O=C(O)c1csc(-n2ccc3ccc(Cl)cc32)n1
IC50 ([1]; read-out: Log IC50 (converted)): > 1000 nM

CC(C)c1cn(-c2nc(C(=O)O)cs2)c2cc(Cl)ccc12
IC50 ([1]; read-out: Log IC50 (converted)): 39.8 nM

CC(C)Cc1cn(-c2nc(C(=O)O)cs2)c2cc(Br)ccc12
Ki [4]: 398 nM | Ki ([5]; read-out: Log Ki (converted)): 0.2 nM | Ki (Thromboxane A2 receptor): 50.1 nM | IC50 ([1]; read-out: Log IC50 (converted)): 3.98 nM

CN(C)Cc1cn(-c2nc(C(=O)O)cs2)c2cc(Cl)ccc12
IC50 ([1]; read-out: Log IC50 (converted)): > 1000 nM

CC(C)Cc1cn(-c2ccccc2C(=O)O)c2cc(Cl)ccc12
IC50 ([1]; read-out: Log IC50 (converted)): > 1000 nM

CC(C)Cc1cn(-c2ncc(C(=O)O)s2)c2cc(Cl)ccc12
IC50 ([1]; read-out: Log IC50 (converted)): 100 nM

Cc1c(CC(C)C)c2ccc(Cl)cc2n1-c1nc(C(=O)O)cs1
IC50 ([1]; read-out: Log IC50 (converted)): 39.8 nM

Cc1ccc2c(CC(C)C)cn(-c3nc(C(=O)O)cs3)c2c1
IC50 ([1]; read-out: Log IC50 (converted)): 10 nM

CC(C)Cc1cn(-c2nc(C(=O)O)cs2)c2ccccc12
Ki ([5]; read-out: Log Ki (converted)): 12.6 nM | IC50 ([1]; read-out: Log IC50 (converted)): 158 nM

CC(C)Cc1cn(-c2cccc(C(=O)[O-])n2)c2cc(Cl)ccc12.[Na+]
Ki [4]: 794 nM | ED50 (Rattus norvegicus [6]): 2.17 mg/kg | concentration (Rattus norvegicus [7]): 1230 nM | Ki ([5]; read-out: Log Ki (converted)): 20 nM | concentration (Rattus norvegicus [8]): 6040 nM | CL (Liver [2]): 3.6 mL/min/g | CL (Liver [3]): 4.3 mL/min/g | IC50 ([1]; read-out: Log IC50 (converted)): 63.1 nM | Kp [9]: 0.05 | concentration (Rattus norvegicus [10]): 440 nM
